Assay results: ChEMBL document CHEMBL1125780, “Monovalent sialosides that bind tightly to influenza A virus” (J Med Chem, 1991)

Target: Hemagglutinin (Influenza A virus (strain A/X-31 H3N2)) (UniProt P03438)
Assay: Inhibition of influenza A, strain X-31, induced hemagglutinination of chicken erythrocytes
Assay type: functional
Settings: Influenza A virus (A/X-31(H3N2))
Procedure, shortened: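 Binding affinities come from hemagglutination inhibition with adult chicken red blood cells. Each is reported as a relative affinity against methyl α-sialoside (Neu5Acα2Me), whose affinity is set at 1.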

Chain of Hemagglutinin (Influenza A virus (strain A/X-31 H3N2)) (P03438 whole entry): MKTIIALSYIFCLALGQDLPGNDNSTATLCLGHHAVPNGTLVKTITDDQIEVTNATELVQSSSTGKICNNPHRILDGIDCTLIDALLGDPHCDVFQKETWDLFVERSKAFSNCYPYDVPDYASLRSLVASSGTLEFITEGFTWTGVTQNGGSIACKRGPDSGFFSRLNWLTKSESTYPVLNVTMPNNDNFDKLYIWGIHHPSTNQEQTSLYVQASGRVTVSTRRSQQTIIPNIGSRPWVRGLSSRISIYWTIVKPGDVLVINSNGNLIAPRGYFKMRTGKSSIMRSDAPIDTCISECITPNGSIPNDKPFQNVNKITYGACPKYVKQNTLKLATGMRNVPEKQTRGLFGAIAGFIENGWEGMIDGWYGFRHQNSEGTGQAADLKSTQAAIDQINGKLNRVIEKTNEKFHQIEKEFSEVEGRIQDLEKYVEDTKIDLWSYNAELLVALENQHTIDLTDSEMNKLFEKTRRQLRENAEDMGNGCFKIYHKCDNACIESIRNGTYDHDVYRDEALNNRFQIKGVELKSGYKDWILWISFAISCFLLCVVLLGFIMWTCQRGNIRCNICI

Point of comparison: `CC(=O)NC1C(O)CC(OCCCCC(=O)NCc2cccc3ccccc23)(C(=O)O)OC1[C@H](O)[C@H](O)CO` (some centres undefined), Relative affinity 32. Against it:
- CNC(=O)CCCCOC1(C(=O)O)CC(O)C(NC(C)=O)C([C@H](O)[C@H](O)CO)O1 (some centres undefined) — lower, 1
- CC(=O)NC1C(O)CC(OCCCCCCC(=O)NCc2cc3ccccc3c3ccccc23)(C(=O)O)OC1[C@H](O)[C@H](O)CO (some centres undefined) — higher, 64
- CC(=O)NC1C(O)CC(OCCC(=O)NCc2cccc3ccccc23)(C(=O)O)OC1[C@H](O)[C@H](O)CO (some centres undefined) — lower, 8
- CC(=O)NC1C(O)CC(OCCCCC(=O)NCc2cc3ccccc3c3ccccc23)(C(=O)O)OC1[C@H](O)[C@H](O)CO (some centres undefined) — the same, 32
- CC(=O)NC1C(O)CC(OCCCCCCC(=O)NCc2ccccc2)(C(=O)O)OC1[C@H](O)[C@H](O)CO (some centres undefined) — lower, 16
- CC(=O)NC1C(O)CC(OCCCCC(=O)NCCNC(=O)OCc2ccccc2)(C(=O)O)OC1[C@H](O)[C@H](O)CO (some centres undefined) — lower, 4
- CC(=O)NC1C(O)CC(OCCCCCCCCC(=O)NCc2ccccc2)(C(=O)O)OC1[C@H](O)[C@H](O)CO (some centres undefined) — lower, < 8
- CC(=O)NC1C(O)CC(OCCCCC(=O)NCc2ccc3ncccc3c2)(C(=O)O)OC1[C@H](O)[C@H](O)CO (some centres undefined) — lower, 8
- CC(=O)NC1C(O)CC(OCCCCC(=O)NCc2cccc(C(=O)O)c2)(C(=O)O)OC1[C@H](O)[C@H](O)CO (some centres undefined) — lower, 16
- CC(=O)NC1C(O)CC(OCCCCC(=O)NCc2ccccc2)(C(=O)O)OC1[C@H](O)[C@H](O)CO (some centres undefined) — lower, 8
- CC(=O)NC1C(O)CC(OCCCCCCC(=O)NCc2cccc3ccccc23)(C(=O)O)OC1[C@H](O)[C@H](O)CO (some centres undefined) — higher, 64
- CC(=O)NC1C(O)CC(OCCCCC(=O)NNS(=O)(=O)c2cccc3c(N(C)C)cccc23)(C(=O)O)OC1[C@H](O)[C@H](O)CO (some centres undefined) — lower, 4
- CC(=O)NC1C(O)CC(OCCCCCCCCC(=O)NCc2cccc3ccccc23)(C(=O)O)OC1[C@H](O)[C@H](O)CO (some centres undefined) — lower, 16
